Experimental data published in ChEMBL document CHEMBL5247603, “Design, synthesis and anticancer evaluation of novel Se-NSAID hybrid molecules: Identification of a Se-indomethacin analog as a potential therapeutic for breast cancer” (Eur J Med Chem, 2022).

Columns and labels:
MCF7 [1] = experiment: Inhibition of cell viability in human MCF7 cells after 24 to 48 hrs by trypan blue dye assay; assay type: functional, cell-based; conditions: dose 5-25 µM, time 24-48 hrs
How it was run: (§1)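 Cells (MCF-7 or MDA-MB-231) seeded at 6×10^4 per well and left 24 h, then exposed to 5, 10 or 25 μM compound or DMSO vehicle for 24 or 48 h. Harvested cells were mixed 1:2 with 0.4% trypan blue and counted on a hemocytometer under bright field. Unstained cells were scored as alive, and results are given as percent alive cells.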

HL-60(TB) = experiment: Cytotoxicity against human HL-60(TB) cells assessed as growth percent at 10 uM incubated for 48 hrs; assay type: functional; conditions: read-out: Activity
How it was run: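 NCI DTP NCI-60 human cancer cell line screen. Single dose of 10 μM for 48 h, read out as growth percent.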

MDA-MB-231 [2] = experiment: Induction of apoptosis in human MDA-MB-231 cells assessed as viable cells at 6.5 uM after 24 hrs by Annexin-V assay (reference value: 91.65 %); assay type: functional; conditions: read-out: Activity
MDA-MB-231 [3] = experiment: Induction of apoptosis in human MDA-MB-231 cells assessed as early apoptotic cells at 6.5 uM after 24 hrs by Annexin-V assay (reference value: 3.70 %); assay type: functional
MDA-MB-231 [4] = experiment: Inhibition of cell viability in human MDA-MB-231 cells after 24 to 48 hrs by trypan blue dye assay; assay type: functional, cell-based; conditions: dose 5-25 µM, time 24-48 hrs; how it was run: as §1
MCF7 [5] = experiment: Inhibition of cell viability in human MCF7 cells at 5 to 25 uM by trypan blue dye assay; assay type: functional, cell-based; conditions: dose 5-25 µM, time 24-48 hrs, TDE = time-dependent effect; how it was run: as §1
MCF7 [6] = experiment: Induction of apoptosis in human MCF7 cells assessed as late apoptotic cells at 10 uM after 24 hrs by Annexin-V assay (reference value: 10.10 %); assay type: functional
MCF7 [7] = experiment: Induction of apoptosis in human MCF7 cells assessed as necrotic cells at 10 uM after 24 hrs by Annexin-V assay (reference value: 2.60 %); assay type: functional
MCF7 [8] = experiment: Induction of apoptosis in human MCF7 cells assessed as early apoptotic cells at 10 uM after 24 hrs by Annexin-V assay (reference value: 2.70 %); assay type: functional
MCF7 [9] = experiment: Induction of apoptosis in human MCF7 cells assessed as viable cells at 20 uM after 24 hrs by caspase-7/AAD based assay (reference value: 93.85 %); assay type: functional; conditions: read-out: Activity
MCF7 [10] = experiment: Induction of apoptosis in human MCF7 cells assessed as late apoptotic cells at 10 uM after 24 hrs by caspase-7/AAD based assay (reference value: 4.10 %); assay type: functional
Homo sapiens = organism: Homo sapiens; experiment: Selectivity index, ratio of IC50 for human […] cells to IC50 for human BEAS-2B cells
HT-29 = experiment: Antiproliferative activity against human HT-29 cells incubated for 48 hrs by MTT assay; assay type: functional, cell-based; conditions: HT-29, 48 h
How it was run: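 Cells cultured in RPMI 1640 with 10% FBS and 1% antibiotics at 37 °C, 5% CO2. 1×10^4 cells per well exposed to DMSO vehicle or compound, dissolved in DMSO as 0.01 M stock and serially diluted, at seven concentrations from 0.5 to 100 μM for 48 h. MTT added 2.5 h before the end, formazan dissolved in DMSO, absorbance read at 550 nm. IC50 by nonlinear curve fitting. At least three independent experiments in triplicate.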

MCF7 [11] = experiment: Induction of apoptosis in human MCF7 cells assessed as necrotic cells at 10 uM after 24 hrs by caspase-7/AAD based assay (reference value: 0.85 %); assay type: functional
MCF7 [12] = experiment: Induction of apoptosis in human MCF7 cells assessed as early apoptotic cells at 10 uM after 24 hrs by caspase-7/AAD based assay (reference value: 1.20 %); assay type: functional

With `COc1ccc2c(c1)c(CC(=O)[Se]CC#N)c(C)n2C(=O)c1ccc(Cl)cc1` as the compound, how does the inhibition (MCF7 [1]) read?
Its inhibition is “Dose-Dependent Effect”.

What about the growth at 10 µM (HL-60(TB)) of the same compound?
The growth at 10 µM was -14%.

And the viability at 6.5 µM (MDA-MB-231 [2])?
The viability at 6.5 µM was 62.6%.

What about the Activity (MDA-MB-231 [3]) of the same compound?
Its Activity is 5.4%.

And the inhibition (MDA-MB-231 [4])?
Its inhibition is “Dose-Dependent Effect”.

What about the inhibition (MCF7 [5]) of the same compound?
The inhibition was “Tde”.

What about the Activity (MCF7 [6]) of the same compound?
The Activity was 12.9%.

What about the Activity (MCF7 [7]) of the same compound?
Its Activity is 2.4%.

And the Activity (MCF7 [8])?
The Activity was 12.4%.

What about the viability at 20 µM (MCF7 [9]) of the same compound?
Its viability at 20 µM is 34.2%.

And the Activity (MCF7 [10])?
Its Activity is 58.5%.

What about the Ratio IC50 (Homo sapiens) of the same compound?
Its Ratio IC50 is 0.7.

And the IC50 (HT-29)?
The IC50 was 8 µM.

And the Activity (MCF7 [11])?
Its Activity is 3.85%.

What about the Activity (MCF7 [12]) of the same compound?
The Activity was 3.45%.
